# System: Acinetobacter baumannii
# Assay: Antibacterial activity against gram-negative Acinetobacter baumannii AB250 by CLSI method
# Type: functional
# Outline: (§1)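 Broth microdilution MIC per CLSI in cation-adjusted Mueller Hinton broth, prepared fresh and held at 4 °C. Defibrinated horse blood added where appropriate. Compounds serially diluted in sterile deionized water. Strains from ATCC unless otherwise noted. Runs accepted when comparator antibiotics fell within QC ranges for ATCC quality control strains.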
row,Structure (SMILES),MIC [µg/mL]
1,CC(C)CN1CCC[C@H]1c1cc(O)c2c(c1C(F)(F)F)C[C@H]1C[C@H]3[C@H](N(C)C)C(O)=C(C(N)=O)C(=O)[C@@]3(O)C(O)=C1C2=O,> 32
2,CC1CCC(c2cc(O)c3c(c2C(F)(F)F)C[C@H]2C[C@H]4[C@H](N(C)C)C(O)=C(C(N)=O)C(=O)[C@@]4(O)C(O)=C2C3=O)N1 (stereo not given in full),0.5
3,CN(C)[C@@H]1C(O)=C(C(N)=O)C(=O)[C@@]2(O)C(O)=C3C(=O)c4c(O)cc(C5CCCN5)c(OC(F)(F)F)c4C[C@H]3C[C@@H]12 (stereo not given in full),2

# System: Stenotrophomonas maltophilia
# Assay: Antibacterial activity against gram-negative Stenotrophomonas maltophilia SM256 by CLSI method
# Type: functional
# Outline: as §1
row,Structure (SMILES),MIC [µg/mL]
1,CC(C)CN1CCC[C@H]1c1cc(O)c2c(c1C(F)(F)F)C[C@H]1C[C@H]3[C@H](N(C)C)C(O)=C(C(N)=O)C(=O)[C@@]3(O)C(O)=C1C2=O,> 32
2,CC1CCC(c2cc(O)c3c(c2C(F)(F)F)C[C@H]2C[C@H]4[C@H](N(C)C)C(O)=C(C(N)=O)C(=O)[C@@]4(O)C(O)=C2C3=O)N1 (stereo not given in full),0.25
3,CN(C)[C@@H]1C(O)=C(C(N)=O)C(=O)[C@@]2(O)C(O)=C3C(=O)c4c(O)cc(C5CCCN5)c(OC(F)(F)F)c4C[C@H]3C[C@@H]12 (stereo not given in full),2

# System: Burkholderia cenocepacia
# Assay: Antibacterial activity against gram-negative Burkholderia cenocepacia BC240 by CLSI method
# Type: functional
# Outline: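 Defibrinated horse blood added where appropriate. Compounds serially diluted in sterile deionized water. Strains from ATCC unless otherwise noted. Runs accepted when comparator antibiotics fell within QC ranges for ATCC quality control strains.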
row,Structure (SMILES),MIC [µg/mL]
1,CC(C)CN1CCC[C@H]1c1cc(O)c2c(c1C(F)(F)F)C[C@H]1C[C@H]3[C@H](N(C)C)C(O)=C(C(N)=O)C(=O)[C@@]3(O)C(O)=C1C2=O,> 32
2,CC1CCC(c2cc(O)c3c(c2C(F)(F)F)C[C@H]2C[C@H]4[C@H](N(C)C)C(O)=C(C(N)=O)C(=O)[C@@]4(O)C(O)=C2C3=O)N1 (stereo not given in full),4
3,CN(C)[C@@H]1C(O)=C(C(N)=O)C(=O)[C@@]2(O)C(O)=C3C(=O)c4c(O)cc(C5CCCN5)c(OC(F)(F)F)c4C[C@H]3C[C@@H]12 (stereo not given in full),8

# System: Enterococcus faecalis
# Assay: Antibacterial activity against gram-positive Enterococcus faecalis EFs327 harboring tet(M) by CLSI method
# Type: functional
# Outline: (§2)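 CLSI broth microdilution MIC in fresh cation-adjusted Mueller Hinton broth, supplemented with defibrinated horse blood where appropriate. Compounds serially diluted in sterile deionized water. Runs accepted when comparator antibiotics against ATCC quality-control strains fell within recommended ranges.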
row,Structure (SMILES),MIC [µg/mL]
1,CC(C)CN1CCC[C@H]1c1cc(O)c2c(c1C(F)(F)F)C[C@H]1C[C@H]3[C@H](N(C)C)C(O)=C(C(N)=O)C(=O)[C@@]3(O)C(O)=C1C2=O,1
2,CC1CCC(c2cc(O)c3c(c2C(F)(F)F)C[C@H]2C[C@H]4[C@H](N(C)C)C(O)=C(C(N)=O)C(=O)[C@@]4(O)C(O)=C2C3=O)N1 (stereo not given in full),1
3,CN(C)[C@@H]1C(O)=C(C(N)=O)C(=O)[C@@]2(O)C(O)=C3C(=O)c4c(O)cc(C5CCCN5)c(OC(F)(F)F)c4C[C@H]3C[C@@H]12 (stereo not given in full),1

# System: Enterococcus faecium
# Assay: Antibacterial activity against gram-positive Enterococcus faecium EFm404 harboring tet(M) by CLSI method
# Type: functional
# Outline: as §2
row,Structure (SMILES),MIC [µg/mL]
1,CC(C)CN1CCC[C@H]1c1cc(O)c2c(c1C(F)(F)F)C[C@H]1C[C@H]3[C@H](N(C)C)C(O)=C(C(N)=O)C(=O)[C@@]3(O)C(O)=C1C2=O,1
2,CC1CCC(c2cc(O)c3c(c2C(F)(F)F)C[C@H]2C[C@H]4[C@H](N(C)C)C(O)=C(C(N)=O)C(=O)[C@@]4(O)C(O)=C2C3=O)N1 (stereo not given in full),0.25
3,CN(C)[C@@H]1C(O)=C(C(N)=O)C(=O)[C@@]2(O)C(O)=C3C(=O)c4c(O)cc(C5CCCN5)c(OC(F)(F)F)c4C[C@H]3C[C@@H]12 (stereo not given in full),0.125

# System: Klebsiella pneumoniae
# Assay: Antibacterial activity against gram-negative Klebsiella pneumoniae KP457 harboring blacTX-M-15 extended spectrum beta-lactamase gene by CLSI method
# Type: functional
# Outline: as §2
row,Structure (SMILES),MIC [µg/mL]
1,CC(C)CN1CCC[C@H]1c1cc(O)c2c(c1C(F)(F)F)C[C@H]1C[C@H]3[C@H](N(C)C)C(O)=C(C(N)=O)C(=O)[C@@]3(O)C(O)=C1C2=O,> 32
2,CC1CCC(c2cc(O)c3c(c2C(F)(F)F)C[C@H]2C[C@H]4[C@H](N(C)C)C(O)=C(C(N)=O)C(=O)[C@@]4(O)C(O)=C2C3=O)N1 (stereo not given in full),0.25
3,CN(C)[C@@H]1C(O)=C(C(N)=O)C(=O)[C@@]2(O)C(O)=C3C(=O)c4c(O)cc(C5CCCN5)c(OC(F)(F)F)c4C[C@H]3C[C@@H]12 (stereo not given in full),0.25

# System: Proteus mirabilis
# Assay: Antibacterial activity against gram-negative Proteus mirabilis PM385 by CLSI method
# Type: functional
# Outline: as §1
row,Structure (SMILES),MIC [µg/mL]
1,CC(C)CN1CCC[C@H]1c1cc(O)c2c(c1C(F)(F)F)C[C@H]1C[C@H]3[C@H](N(C)C)C(O)=C(C(N)=O)C(=O)[C@@]3(O)C(O)=C1C2=O,> 32
2,CC1CCC(c2cc(O)c3c(c2C(F)(F)F)C[C@H]2C[C@H]4[C@H](N(C)C)C(O)=C(C(N)=O)C(=O)[C@@]4(O)C(O)=C2C3=O)N1 (stereo not given in full),0.5
3,CN(C)[C@@H]1C(O)=C(C(N)=O)C(=O)[C@@]2(O)C(O)=C3C(=O)c4c(O)cc(C5CCCN5)c(OC(F)(F)F)c4C[C@H]3C[C@@H]12 (stereo not given in full),1

# System: Pseudomonas aeruginosa
# Assay: Antibacterial activity against gram-negative Pseudomonas aeruginosa PA555 by CLSI method
# Type: functional
# Outline: as §1
row,Structure (SMILES),MIC [µg/mL]
1,CC(C)CN1CCC[C@H]1c1cc(O)c2c(c1C(F)(F)F)C[C@H]1C[C@H]3[C@H](N(C)C)C(O)=C(C(N)=O)C(=O)[C@@]3(O)C(O)=C1C2=O,> 32
2,CC1CCC(c2cc(O)c3c(c2C(F)(F)F)C[C@H]2C[C@H]4[C@H](N(C)C)C(O)=C(C(N)=O)C(=O)[C@@]4(O)C(O)=C2C3=O)N1 (stereo not given in full),8
3,CN(C)[C@@H]1C(O)=C(C(N)=O)C(=O)[C@@]2(O)C(O)=C3C(=O)c4c(O)cc(C5CCCN5)c(OC(F)(F)F)c4C[C@H]3C[C@@H]12 (stereo not given in full),8

# System: Enterobacter cloacae
# Assay: Antibacterial activity against gram-negative Enterobacter cloacae EC1603 harboring tet(A) by CLSI method
# Type: functional
# Outline: as §2
row,Structure (SMILES),MIC [µg/mL]
1,CC(C)CN1CCC[C@H]1c1cc(O)c2c(c1C(F)(F)F)C[C@H]1C[C@H]3[C@H](N(C)C)C(O)=C(C(N)=O)C(=O)[C@@]3(O)C(O)=C1C2=O,> 32
2,CC1CCC(c2cc(O)c3c(c2C(F)(F)F)C[C@H]2C[C@H]4[C@H](N(C)C)C(O)=C(C(N)=O)C(=O)[C@@]4(O)C(O)=C2C3=O)N1 (stereo not given in full),8
3,CN(C)[C@@H]1C(O)=C(C(N)=O)C(=O)[C@@]2(O)C(O)=C3C(=O)c4c(O)cc(C5CCCN5)c(OC(F)(F)F)c4C[C@H]3C[C@@H]12 (stereo not given in full),16

# System: Staphylococcus aureus
# Assay: Antibacterial activity against gram-positive Staphylococcus aureus SA101 by CLSI method
# Type: functional
# Outline: as §1
row,Structure (SMILES),MIC [µg/mL]
1,CC(C)CN1CCC[C@H]1c1cc(O)c2c(c1C(F)(F)F)C[C@H]1C[C@H]3[C@H](N(C)C)C(O)=C(C(N)=O)C(=O)[C@@]3(O)C(O)=C1C2=O,2
2,CC1CCC(c2cc(O)c3c(c2C(F)(F)F)C[C@H]2C[C@H]4[C@H](N(C)C)C(O)=C(C(N)=O)C(=O)[C@@]4(O)C(O)=C2C3=O)N1 (stereo not given in full),0.125
3,CN(C)[C@@H]1C(O)=C(C(N)=O)C(=O)[C@@]2(O)C(O)=C3C(=O)c4c(O)cc(C5CCCN5)c(OC(F)(F)F)c4C[C@H]3C[C@@H]12 (stereo not given in full),0.125

# System: Staphylococcus aureus
# Assay: Antibacterial activity against gram-positive Staphylococcus aureus SA161 harboring tet(M) by CLSI method
# Type: functional
# Outline: as §2
row,Structure (SMILES),MIC [µg/mL]
1,CC(C)CN1CCC[C@H]1c1cc(O)c2c(c1C(F)(F)F)C[C@H]1C[C@H]3[C@H](N(C)C)C(O)=C(C(N)=O)C(=O)[C@@]3(O)C(O)=C1C2=O,2
2,CC1CCC(c2cc(O)c3c(c2C(F)(F)F)C[C@H]2C[C@H]4[C@H](N(C)C)C(O)=C(C(N)=O)C(=O)[C@@]4(O)C(O)=C2C3=O)N1 (stereo not given in full),1
3,CN(C)[C@@H]1C(O)=C(C(N)=O)C(=O)[C@@]2(O)C(O)=C3C(=O)c4c(O)cc(C5CCCN5)c(OC(F)(F)F)c4C[C@H]3C[C@@H]12 (stereo not given in full),2

# System: Staphylococcus aureus
# Assay: Antibacterial activity against gram-positive Staphylococcus aureus SA158 harboring tet(K) by CLSI method
# Type: functional
# Outline: as §2
row,Structure (SMILES),MIC [µg/mL]
1,CC(C)CN1CCC[C@H]1c1cc(O)c2c(c1C(F)(F)F)C[C@H]1C[C@H]3[C@H](N(C)C)C(O)=C(C(N)=O)C(=O)[C@@]3(O)C(O)=C1C2=O,1
2,CC1CCC(c2cc(O)c3c(c2C(F)(F)F)C[C@H]2C[C@H]4[C@H](N(C)C)C(O)=C(C(N)=O)C(=O)[C@@]4(O)C(O)=C2C3=O)N1 (stereo not given in full),≤ 0.0156
3,CN(C)[C@@H]1C(O)=C(C(N)=O)C(=O)[C@@]2(O)C(O)=C3C(=O)c4c(O)cc(C5CCCN5)c(OC(F)(F)F)c4C[C@H]3C[C@@H]12 (stereo not given in full),≤ 0.0156

# System: Streptococcus pneumoniae
# Assay: Antibacterial activity against gram-positive Streptococcus pneumoniae SP160 harboring tet(M) by CLSI method
# Type: functional
# Outline: as §2
row,Structure (SMILES),MIC [µg/mL]
1,CC(C)CN1CCC[C@H]1c1cc(O)c2c(c1C(F)(F)F)C[C@H]1C[C@H]3[C@H](N(C)C)C(O)=C(C(N)=O)C(=O)[C@@]3(O)C(O)=C1C2=O,0.5
2,CC1CCC(c2cc(O)c3c(c2C(F)(F)F)C[C@H]2C[C@H]4[C@H](N(C)C)C(O)=C(C(N)=O)C(=O)[C@@]4(O)C(O)=C2C3=O)N1 (stereo not given in full),≤ 0.0156
3,CN(C)[C@@H]1C(O)=C(C(N)=O)C(=O)[C@@]2(O)C(O)=C3C(=O)c4c(O)cc(C5CCCN5)c(OC(F)(F)F)c4C[C@H]3C[C@@H]12 (stereo not given in full),≤ 0.0156

# System: Escherichia coli
# Assay: Antibacterial activity against gram-negative Escherichia coli EC107 by CLSI method
# Type: functional
# Outline: as §1
row,Structure (SMILES),MIC [µg/mL]
1,CC(C)CN1CCC[C@H]1c1cc(O)c2c(c1C(F)(F)F)C[C@H]1C[C@H]3[C@H](N(C)C)C(O)=C(C(N)=O)C(=O)[C@@]3(O)C(O)=C1C2=O,4
2,CC1CCC(c2cc(O)c3c(c2C(F)(F)F)C[C@H]2C[C@H]4[C@H](N(C)C)C(O)=C(C(N)=O)C(=O)[C@@]4(O)C(O)=C2C3=O)N1 (stereo not given in full),≤ 0.0156
3,CN(C)[C@@H]1C(O)=C(C(N)=O)C(=O)[C@@]2(O)C(O)=C3C(=O)c4c(O)cc(C5CCCN5)c(OC(F)(F)F)c4C[C@H]3C[C@@H]12 (stereo not given in full),≤ 0.0156

# System: Escherichia coli
# Assay: Antibacterial activity against gram-negative Escherichia coli EC155 harboring tet(A) by CLSI method
# Type: functional
# Outline: as §2
row,Structure (SMILES),MIC [µg/mL]
1,CC(C)CN1CCC[C@H]1c1cc(O)c2c(c1C(F)(F)F)C[C@H]1C[C@H]3[C@H](N(C)C)C(O)=C(C(N)=O)C(=O)[C@@]3(O)C(O)=C1C2=O,> 32
2,CC1CCC(c2cc(O)c3c(c2C(F)(F)F)C[C@H]2C[C@H]4[C@H](N(C)C)C(O)=C(C(N)=O)C(=O)[C@@]4(O)C(O)=C2C3=O)N1 (stereo not given in full),0.5
3,CN(C)[C@@H]1C(O)=C(C(N)=O)C(=O)[C@@]2(O)C(O)=C3C(=O)c4c(O)cc(C5CCCN5)c(OC(F)(F)F)c4C[C@H]3C[C@@H]12 (stereo not given in full),8

# Reference: ChEMBL document CHEMBL4007456, “Heterocyclyl Tetracyclines. 1. 7-Trifluoromethyl-8-Pyrrolidinyltetracyclines: Potent, Broad Spectrum Antibacterial Agents with Enhanced Activity against Pseudomonas aeruginosa” (2017)
